According to ChEMBL document CHEMBL1137912, “Novel isoxazole carboxamides as growth hormone secretagogue receptor (GHS-R) antagonists” (Bioorg Med Chem Lett, 2004):

Key:
[1] = target: T1, Growth hormone secretagogue receptor type 1 (Homo sapiens, UniProt Q92847); assay: Ability to inhibit ghrelin induced increase in intracellular [Ca2+] in CHO-K cells was determined by FLIPR assay; format: functional, cell-based
Summary of the method: (§1)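 Antagonist mode in CHO-K cells stably expressing human GHS-R, grown to confluency overnight. Cells were loaded with Fluo-4 AM plus probenecid in DPBS for 1–3h in the dark at room temperature, then washed. Compound was added in 0.1% BSA/4% DMSO DPBS and read for 3min. Ghrelin was then added and read a further 3min at ex 488/em 520nm. IC50 from sigmoidal fit.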

[2] = target: T1, Growth hormone secretagogue receptor type 1; assay: Ability to displace [125I]ghrelin from cloned human GHS-R expressed in CHO-K cells was determined (Kd of ghrelin is 0.4 nM); format: cell-based
[3] = target: T1, Growth hormone secretagogue receptor type 1; assay: Binding affinity to displace [125I]ghrelin from cloned human GHS-R expressed in CHO-K cells was determined (Kd of ghrelin is 0.4 nM); format: cell-based
[4] = target: Growth hormone secretagogue receptor type 1 (Rattus norvegicus, UniProt O08725); assay: Inhibitory concentration against rat Growth hormone secretagogue receptor
[5] = target: Growth hormone secretagogue receptor type 1 (Mus musculus, UniProt Q99P50); assay: Inhibitory concentration against mouse Growth hormone secretagogue receptor
[6] = target: T1, Growth hormone secretagogue receptor type 1; assay: Ability to inhibit ghrelin induced increase in intracellular [Ca2+] in CHO-K cells; format: functional, cell-based; summary of the method: as §1

T1 sequence (Q92847 whole entry): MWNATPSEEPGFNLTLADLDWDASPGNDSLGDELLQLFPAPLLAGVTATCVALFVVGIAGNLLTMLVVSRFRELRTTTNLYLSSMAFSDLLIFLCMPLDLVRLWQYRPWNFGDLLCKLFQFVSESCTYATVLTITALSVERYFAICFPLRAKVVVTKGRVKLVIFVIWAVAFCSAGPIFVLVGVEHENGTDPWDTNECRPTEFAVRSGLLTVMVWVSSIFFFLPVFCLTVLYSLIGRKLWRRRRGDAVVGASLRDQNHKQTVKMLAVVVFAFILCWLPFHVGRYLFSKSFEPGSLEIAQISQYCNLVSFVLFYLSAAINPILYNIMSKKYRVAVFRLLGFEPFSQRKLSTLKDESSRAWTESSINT
Chain of Growth hormone secretagogue receptor type 1 (Rattus norvegicus, UniProt O08725) (O08725 whole entry): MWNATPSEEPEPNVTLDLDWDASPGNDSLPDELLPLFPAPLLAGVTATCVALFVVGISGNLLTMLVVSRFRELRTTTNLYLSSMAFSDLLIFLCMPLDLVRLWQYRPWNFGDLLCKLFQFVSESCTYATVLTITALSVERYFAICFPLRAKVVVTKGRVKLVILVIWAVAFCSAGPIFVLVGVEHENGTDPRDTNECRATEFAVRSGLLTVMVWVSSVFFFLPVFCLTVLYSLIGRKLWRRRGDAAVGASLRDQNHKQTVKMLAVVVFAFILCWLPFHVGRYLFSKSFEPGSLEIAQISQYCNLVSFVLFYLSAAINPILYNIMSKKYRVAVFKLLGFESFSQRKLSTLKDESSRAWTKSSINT
Chain of Growth hormone secretagogue receptor type 1 (Mus musculus, UniProt Q99P50) (Q99P50 whole entry): as the sequence (O08725 whole entry) above, with P30S, A249S counted along it

Row | IC50 [1] [nM] | IC50 [2] [nM] | SMILES | other results
1 | 57 | 53 | CCN(CC)[C@H]1CC[C@H](NC(=O)c2c(-c3c(Cl)cccc3Cl)noc2C)CC1 | –
2 | 564 | 162 | CCN(CC)c1ccc(NC(=O)c2c(-c3c(Cl)cccc3Cl)noc2CCc2cccc3c2OCO3)cc1 | –
3 | 15 | 39 | CCN(CC)c1ccc(NC(=O)c2c(-c3c(Cl)cccc3Cl)noc2CCN2C(=O)CCC2(C)C)cc1 | –
4 | 492 | 131 | CCCc1onc(-c2c(Cl)cccc2Cl)c1C(=O)Nc1ccc(N(CC)CC)cc1 | –
5 | 19 | 6 | CCN(CC)c1ccc(NC(=O)c2c(-c3c(Cl)cccc3Cl)noc2CCC2OCCCO2)cc1 | –
6 | 308 | 132 | CCN(CC)c1ccc(NC(=O)c2c(-c3c(Cl)cccc3Cl)noc2CCCO)cc1 | –
7 | 180 | – | CCN(CC)c1ccc(NC(=O)c2c(-c3c(Cl)cccc3Cl)noc2C)cc1 | IC50 [3]: 130 nM
8 | 18 | 18 | CCN(CC)c1ccc(NC(=O)c2c(-c3c(Cl)cccc3Cl)noc2CCN2CCCC2=O)cc1 | –
9 | 861 | 150 | CCN(CC)c1ccc(NC(=O)c2c(-c3c(Cl)cccc3Cl)noc2C(C)C)cc1 | –
10 | 103 | 194 | CCN(CC)[C@H]1CC[C@H](NC(=O)c2c(-c3c(Cl)cccc3Cl)noc2CCC2CCCO2)CC1 (some centres not stated) | –
11 | 10 | 21 | CCN(CC)c1ccc(NC(=O)c2c(-c3c(Cl)cccc3Cl)noc2CCN2CCN(C)C2=O)cc1 | –
12 | 19 | 34 | CCN(CC)c1ccc(NC(=O)c2c(-c3c(Cl)cccc3Cl)noc2CCN(C)C(C)=O)cc1 | –
13 | 56 | 25 | CCN(CC)c1ccc(NC(=O)c2c(-c3c(Cl)cccc3Cl)noc2CCC2OCCO2)cc1 | –
14 | 115 | 110 | CCN(CC)c1ccc(NC(=O)c2c(-c3c(Cl)cccc3Cl)noc2CCOC)cc1 | –
15 | 102 | 39 | CCN(CC)c1ccc(NC(=O)c2c(-c3c(Cl)cccc3Cl)noc2CCC2CCCCO2)cc1 (configuration not stated) | –
16 | 190 | 139 | CCN(CC)[C@H]1CC[C@H](NC(=O)c2c(-c3c(Cl)cccc3Cl)noc2CCN2CCCCC2=O)CC1 | –
17 | 57 | 57 | CCN(CC)c1ccc(NC(=O)c2c(-c3c(Cl)cccc3Cl)noc2CCC2CCCO2)cc1 (configuration not stated) | –
18 | 54 | 32 | CCN(CC)[C@H]1CC[C@H](NC(=O)c2c(-c3c(Cl)cccc3Cl)noc2CCc2ccc3c(c2)OCO3)CC1 | IC50 [4]: 12 nM; IC50 [5]: 7 nM
19 | 93 | 47 | CCN(CC)c1ccc(NC(=O)c2c(-c3c(Cl)cccc3Cl)noc2CCc2ccc3c(c2)OCO3)cc1 | –
20 | 98 | 122 | CCN(CC)c1ccc(NC(=O)c2c(-c3c(Cl)cccc3Cl)noc2CN2CCCC2=O)cc1 | –
21 | 146 | 29 | CCN(CC)c1ccc(NC(=O)c2c(-c3c(Cl)cccc3Cl)noc2CCC2CCOCC2)cc1 | –
22 | – | 87 | CCN(CC)[C@H]1CC[C@H](NC(=O)c2c(-c3c(Cl)cccc3Cl)noc2CCC2OCCCO2)CC1 | IC50 [6]: 3 nM
23 | 8 | 9 | CCN(CC)c1ccc(NC(=O)c2c(-c3c(Cl)cccc3Cl)noc2CCN2CCCCC2=O)cc1 | –
24 | 319 | 147 | CCc1onc(-c2c(Cl)cccc2Cl)c1C(=O)Nc1ccc(N(CC)CC)cc1 | –
25 | 714 | 389 | CCN(CC)c1ccc(NC(=O)c2c(-c3c(Cl)cccc3Cl)noc2CCc2ccccc2OC)cc1 | –
